Measured values as given in ChEMBL document CHEMBL1157378, “Role for cell density in antifungal drug resistance in Candida albicans biofilms” (2007).
Converted amounts (≈) assume the structure as drawn.

Key:
Format in all cases: functional
Candida albicans [1] = experiment: Antimicrobial activity against Cdr1, Cdr2 and Mdr1 deficient Candida albicans DSY1050 intact biofilms after 48 hrs by XTT assay; details: DSY1050, 48 h
In short: (§1)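 Biofilm seeded at 1 x 10^6 cells/ml in RPMI in polystyrene microtiter wells and grown 48 h at 37°C in a moist chamber. Washed once and drug added to the same well (twofold dilutions, 1,024 to 0.0313 µg/ml) for 48 h at 37°C (caspofungin 24 h). Read-out: XTT/menadione reduction at 490 nm.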

Candida albicans [2] = experiment: Antimicrobial activity against Cdr1, Cdr2 and Mdr1 deficient Candida albicans DSY1050 dissociated biofilms at cell density of 10^8 cells/ml after 48 hrs by XTT assay; details: DSY1050, 48 h
In short: (§2)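 Polystyrene-well biofilms (48 h, 37°C) washed, then broken up in 100 µl RPMI by scraping and aspiration. Cells used undiluted (about 2 x 10^8 cells/ml equivalent) or adjusted by A600 against a hemacytometer-calibrated yeast standard curve. Drug exposure at 37°C for 48 h (caspofungin 24 h), then XTT/menadione read at 490 nm.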

Candida albicans [3] = experiment: Antimicrobial activity against Candida albicans SC5314 at planktonic cell density of 10^3 cells/ml after 48 hrs by XTT assay; details: SC5314, 48 h
In short: (§3)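 YNB-grown yeast (50 mM glucose, room temperature, shaken, to ~2 x 10^8 cells/ml) washed into MOPS-buffered RPMI 1640 with L-glutamine and set to the stated density. Exposed to twofold serial drug dilutions (1,024 to 0.0313 µg/ml) at 37°C, 48 h (caspofungin 24 h), with drug-free controls. Read-out: XTT (0.5 g/liter) plus 1 µM menadione, formazan at 490 nm.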

Candida albicans [4] = experiment: Antimicrobial activity against Candida albicans GDH2346 intact biofilms after 48 hrs by XTT assay; details: GDH2346, 48 h; in short: as §1
Candida albicans [5] = experiment: Antimicrobial activity against Chk1 deficient Candida albicans CHK21 dissociated biofilms at cell density of 10^3 cells/ml after 48 hrs by XTT assay; details: CHK21, 48 h; in short: as §2
Candida albicans [6] = experiment: Antimicrobial activity against fluconazole-resistant Candida albicans FH5 at planktonic cell density of 10^8 cells/ml after 48 hrs by XTT assay; details: FH5, 48 h; in short: as §3
Candida albicans [7] = experiment: Antimicrobial activity against Candida albicans FH1 dissociated biofilms at cell density of 10^3 cells/ml after 48 hrs by XTT assay; details: FH1, 48 h; in short: as §2
Candida albicans [8] = experiment: Antimicrobial activity against Cdr1, Cdr2 and Mdr1 deficient Candida albicans DSY1050 at planktonic cell density of 10^8 cells/ml after 48 hrs by XTT assay; details: DSY1050, 48 h; in short: as §3
Candida albicans [9] = experiment: Antimicrobial activity against fluconazole-resistant Candida albicans FH5 at planktonic cell density of 10^3 cells/ml after 48 hrs by XTT assay; details: FH5, 48 h; in short: as §3
Candida albicans [10] = experiment: Antimicrobial activity against Candida albicans FH1 at planktonic cell density of 10^3 cells/ml after 48 hrs by XTT assay; details: FH1, 48 h; in short: as §3
Candida albicans [11] = experiment: Antimicrobial activity against Cdr1, Cdr2 and Mdr1 deficient Candida albicans DSY1050 at planktonic cell density of 10^3 cells/ml after 48 hrs by XTT assay; details: DSY1050, 48 h; in short: as §3
Candida albicans [12] = experiment: Antimicrobial activity against Candida albicans FH1 intact biofilms after 48 hrs by XTT assay; details: FH1, 48 h; in short: as §1
Candida albicans [13] = experiment: Antimicrobial activity against Candida albicans GDH2346 at planktonic cell density of 10^3 cells/ml after 48 hrs by XTT assay; details: GDH2346, 48 h; in short: as §3
Candida albicans [14] = experiment: Antimicrobial activity against fluconazole-resistant Candida albicans FH5 dissociated biofilms at cell density of 10^8 cells/ml after 48 hrs by XTT assay; details: FH5, 48 h; in short: as §2
Candida albicans [15] = experiment: Antimicrobial activity against Chk1 deficient Candida albicans CHK21 at planktonic cell density of 10^3 cells/ml after 48 hrs by XTT assay; details: CHK21, 48 h; in short: as §3
Candida albicans [16] = experiment: Antimicrobial activity against Cdr1, Cdr2 and Mdr1 deficient Candida albicans DSY1050 dissociated biofilms at cell density of 10^3 cells/ml after 48 hrs by XTT assay; details: DSY1050, 48 h; in short: as §2
Candida albicans [17] = experiment: Antimicrobial activity against fluconazole-resistant Candida albicans FH5 intact biofilms after 48 hrs by XTT assay; details: FH5, 48 h; in short: as §1
Candida albicans [18] = experiment: Antimicrobial activity against Candida albicans GDH2346 dissociated biofilms at cell density of 10^8 cells/ml after 48 hrs by XTT assay; details: GDH2346, 48 h; in short: as §2
Candida albicans [19] = experiment: Antimicrobial activity against Candida albicans GDH2346 at planktonic cell density of 10^8 cells/ml after 48 hrs by XTT assay; details: GDH2346, 48 h; in short: as §3
Candida albicans [20] = experiment: Antimicrobial activity against Candida albicans SC5314 dissociated biofilms at cell density of 10^3 cells/ml after 48 hrs by XTT assay; details: SC5314, 48 h; in short: as §2
Candida albicans [21] = experiment: Antimicrobial activity against fluconazole-resistant Candida albicans FH5 dissociated biofilms at cell density of 10^3 cells/ml after 48 hrs by XTT assay; details: FH5, 48 h; in short: as §2
Candida albicans [22] = experiment: Antimicrobial activity against Candida albicans SC5314 intact biofilms after 48 hrs by XTT assay; details: SC5314, 48 h; in short: as §1
Candida albicans [23] = experiment: Antimicrobial activity against Candida albicans SC5314 at planktonic cell density of 10^8 cells/ml after 48 hrs by XTT assay; details: SC5314, 48 h; in short: as §3
Candida albicans [24] = experiment: Antimicrobial activity against Chk1 deficient Candida albicans CHK21 dissociated biofilms at cell density of 10^8 cells/ml after 48 hrs by XTT assay; details: CHK21, 48 h; in short: as §2
Candida albicans [25] = experiment: Antimicrobial activity against Candida albicans FH1 dissociated biofilms at cell density of 10^8 cells/ml after 48 hrs by XTT assay; details: FH1, 48 h; in short: as §2
Candida albicans [26] = experiment: Antimicrobial activity against Chk1 deficient Candida albicans CHK21 intact biofilms after 48 hrs by XTT assay; details: CHK21, 48 h; in short: as §1
Candida albicans [27] = experiment: Antimicrobial activity against Chk1 deficient Candida albicans CHK21 at planktonic cell density of 10^8 cells/ml after 48 hrs by XTT assay; details: CHK21, 48 h; in short: as §3
Candida albicans [28] = experiment: Antimicrobial activity against Candida albicans GDH2346 dissociated biofilms at cell density of 10^3 cells/ml after 48 hrs by XTT assay; details: GDH2346, 48 h; in short: as §2
Candida albicans [29] = experiment: Antimicrobial activity against Candida albicans FH1 at planktonic cell density of 10^8 cells/ml after 48 hrs by XTT assay; details: FH1, 48 h; in short: as §3
Candida albicans [30] = experiment: Antimicrobial activity against Candida albicans SC5314 dissociated biofilms at cell density of 10^8 cells/ml after 48 hrs by XTT assay; details: SC5314, 48 h; in short: as §2

In the case of CC(=O)N1CCN(c2ccc(OC[C@H]3CO[C@](Cn4ccnc4)(c4ccc(Cl)cc4Cl)O3)cc2)CC1 [KETOCONAZOLE], the MIC80 (Candida albicans [1]) is reported as > 64 µg/mL, the MIC80 (Candida albicans [2]) is reported as > 64 µg/mL and the MIC80 (Candida albicans [3]) is reported as 0.125 µg/mL (≈ 0.235 µM). The MIC80 (Candida albicans [4]) was > 512 µg/mL, the MIC80 (Candida albicans [5]) was 0.125 µg/mL (≈ 0.235 µM) and the MIC80 (Candida albicans [6]) was > 256 µg/mL. The MIC80 (Candida albicans [7]) was 4 µg/mL (≈ 7.53 µM), the MIC80 (Candida albicans [8]) was > 256 µg/mL and the MIC80 (Candida albicans [9]) was 64 µg/mL (≈ 120 µM). For the same compound, the MIC80 (Candida albicans [10]) was 4 µg/mL (≈ 7.53 µM), the MIC80 (Candida albicans [11]) was 0.25 µg/mL (≈ 0.47 µM) and the MIC80 (Candida albicans [12]) was > 512 µg/mL. For the same compound, the MIC80 (Candida albicans [13]) was 0.25 µg/mL (≈ 0.47 µM), the MIC80 (Candida albicans [14]) was > 512 µg/mL and the MIC80 (Candida albicans [15]) was 0.125 µg/mL (≈ 0.235 µM). The MIC80 (Candida albicans [16]) was 0.125 µg/mL (≈ 0.235 µM), the MIC80 (Candida albicans [17]) was > 512 µg/mL and the MIC80 (Candida albicans [18]) was > 64 µg/mL. The MIC80 (Candida albicans [19]) was > 512 µg/mL, the MIC80 (Candida albicans [20]) was 0.5 µg/mL (≈ 0.941 µM) and the MIC80 (Candida albicans [21]) was 64 µg/mL (≈ 120 µM). For the same compound, the MIC80 (Candida albicans [22]) was > 512 µg/mL, the MIC80 (Candida albicans [23]) was > 512 µg/mL and the MIC80 (Candida albicans [24]) was > 64 µg/mL. For the same compound, the MIC80 (Candida albicans [25]) was > 512 µg/mL, the MIC80 (Candida albicans [26]) was > 64 µg/mL and the MIC80 (Candida albicans [27]) was > 64 µg/mL. For the same compound, the MIC80 (Candida albicans [28]) was 0.125 µg/mL (≈ 0.235 µM), the MIC80 (Candida albicans [29]) was > 512 µg/mL and the MIC80 (Candida albicans [30]) was > 512 µg/mL.
